ChEMBL document CHEMBL3580569, “N-Substituted Quinolinonyl Diketo Acid Derivatives as HIV Integrase Strand Transfer Inhibitors and Their Activity against RNase H Function of Reverse Transcriptase” (J Med Chem, 2015)

Experiments:
[1] = tested on: Human immunodeficiency virus 1; test: Antiviral activity against HIV-1 3B infected in human HeLa-CD4-LTR-beta-gal cells assessed as inhibition of viral replication by SpectraMax GEMINI-XS plate reader analysis; type: functional, organism-based; conditions: Human immunodeficiency virus 1, 3B
Outline: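 HeLa-CD4-LTR-β-gal cells kept in DMEM, 10% serum, 0.5 mg/mL G418; seeded 10000 cells/well the day before. Drug 3-fold serially diluted over six points on cells (top 50 μM), then fresh medium or concentrated HIV-1(IIIB) supernatant added.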

HeLa = test: Cytotoxicity against human HeLa-CD4-LTR-beta-gal cells after 24 hrs by ATPlite reagent based luminescence analysis; type: cell-based
[2] = target: Human immunodeficiency virus type 1 reverse transcriptase (Human immunodeficiency virus 1, UniProt Q72547); test: Inhibition of RNase H function of HIV1 reverse transcriptase using DNA/RNA hybrid as substrate by fluorescence spectrometer analysis
[3] = target: T1, Human immunodeficiency virus type 1 integrase (Human immunodeficiency virus 1, UniProt Q7ZJM1)
T1 sequence (Q7ZJM1 whole entry): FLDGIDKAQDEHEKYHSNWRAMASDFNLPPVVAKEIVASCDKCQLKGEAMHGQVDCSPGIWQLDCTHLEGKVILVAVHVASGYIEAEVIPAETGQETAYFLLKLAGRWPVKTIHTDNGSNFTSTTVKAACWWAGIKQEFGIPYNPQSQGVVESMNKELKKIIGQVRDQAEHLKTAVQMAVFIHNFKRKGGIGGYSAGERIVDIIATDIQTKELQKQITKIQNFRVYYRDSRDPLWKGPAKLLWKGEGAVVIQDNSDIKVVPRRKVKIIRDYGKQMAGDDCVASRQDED

[4] = target: T1, Human immunodeficiency virus type 1 integrase; remark: listed apart in the source
[5] = Selectivity index, ratio of CC50 for human HeLa-CD4-LTR-beta-gal cells to EC50 for HIV-1 3B infected in human HeLa-CD4-LTR-beta-gal cells; type: toxicity; conditions: read-out: Ratio CC50/EC50
[6] = target: Human immunodeficiency virus type 1 reverse transcriptase (Human immunodeficiency virus 1) (UniProt Q72547); test: Inhibition of RNase H function of HIV1 reverse transcriptase using DNA/RNA hybrid as substrate at 10 uM by fluorescence spectrometer analysis
Outline: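 RNase H activity of HIV-1 RT was measured with an RNA/DNA hybrid substrate at 250 nM final, with 150–800 ng RT, in 50 mM Tris-HCl pH 8.0, 60 mM KCl, 10 mM MgCl2 and 1% DMSO, against DMSO-only wells. Fluorescence (ex 485/em 520 nm) was read each minute over 10 min at 37 °C. Percent inhibition at 10 μM = 100(v0−vi)/v0 from initial rates, run in triplicate.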

Structure (SMILES) | EC50 [1] [µM] | CC50 (HeLa) [µM] | IC50 [2] [µM] | IC50 [3] [µM] | IC50 [4] [nM] | selectivity ratio [5] | inhibition [6] [%]
O=C(O)/C(O)=C/C(=O)c1cn(Cc2ccc(Cl)cc2)c2ccccc2c1=O | 0.87 | > 50 | > 50 | 22 | 540 | > 57.5 | 56.2
O=C(O)/C(O)=C/C(=O)c1cn(Cc2c(F)cccc2F)c2ccccc2c1=O [RDS-1984] | 8.1 | > 50 | 10.8 | 0.7 | 19 | > 6.2 | 
CCOC(=O)/C(O)=C/C(=O)c1cn(Cc2c(Cl)cccc2Cl)c2ccccc2c1=O | 30.2 | > 50 | > 50 |  | 32000 | > 1.7 | 55
O=C(O)/C(O)=C/C(=O)c1cn(Cc2ccc(F)c(F)c2)c2ccccc2c1=O | 16.2 | > 50 | > 50 |  | 110 | > 3.1 | 44
O=C(O)/C(O)=C/C(=O)c1cn(Cc2ccccc2F)c2ccccc2c1=O | 2.6 | > 50 | > 50 | 1.2 | 16 | > 19.2 | 45.1
O=C(O)/C(O)=C/C(=O)c1cn(Cc2ccc(F)cc2F)c2ccccc2c1=O | 13.8 | > 50 | 35.9 |  | 10 | > 3.6 | 
COc1ccc(Cn2cc(C(=O)/C=C(\O)C(=O)O)c(=O)c3ccccc32)cc1 | > 50 |  | > 50 | 28 | 510 |  | 45.8
COc1ccccc1Cn1cc(C(=O)/C=C(\O)C(=O)O)c(=O)c2ccccc21 | 9.3 | > 50 | 16.3 | > 4.1 | 38 | > 5.4 | 
O=C(O)/C(O)=C/C(=O)c1cn(Cc2ccccc2F)c2cc(Cl)ccc2c1=O | 17 | > 50 | 22.6 |  |  | > 2.9 | 
